In brackets after ≈: the same amount, converted by molar mass. Activity calls are given as the source filed them. The rule behind the calls is not given here.
Assays:
[1] = system: Lipopolysaccharide (LPS); experiment: Binding affinity to LPS assessed as inhibition of LPS-induced LAL enzyme activation at 18 uM after 30 mins by spectrophotometric analysis
Method in brief: (§1)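 Chromogenic limulus amoebocyte lysate endotoxin kit. Peptide binding to LPS estimated from inhibition of LPS-induced LAL enzyme activation, i.e. reduced substrate colour, and reported as percentage LPS binding.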

[2] = system: Lipopolysaccharide (LPS); experiment: Binding affinity to LPS assessed as inhibition of LPS-induced LAL enzyme activation at 9 uM after 30 mins by spectrophotometric analysis; method in brief: as §1
[3] = system: Lipopolysaccharide (LPS); experiment: Binding affinity to LPS assessed as inhibition of LPS-induced LAL enzyme activation at 4.5 uM after 30 mins by spectrophotometric analysis; method in brief: as §1
[4] = system: Lipopolysaccharide (LPS); experiment: Binding affinity to FITC-tagged LPS assessed as induction of disintegration up to 40 uM by […]; settings: in the assay text read “fluorescence dequenching” for “circular dichroism”
Method in brief: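 FITC-LPS (0.5 μg/mL) titrated with increasing peptide concentrations. Disaggregation read as dequenching, i.e. rise in FITC fluorescence, monitored after each addition until emission reached equilibrium.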

[5] = system: Lipopolysaccharide (LPS); experiment: Binding affinity to LPS assessed as increase in helical structure at 36 uM by circular dichroism analysis
Method in brief: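 CD spectra of peptides (36 μM) recorded alone and with LPS at 3.8 and 6.25 μM.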

[6] = system: RAW264.7; experiment: Antiinflammatory activity in mouse RAW264.7 cells assessed as inhibition of LPS-induced IL6 secretion at 1.5 to 4.5 uM after 12 hrs by ELISA; assay type: functional, cell-based
Method in brief: (§2)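 RAW 264.7 cells treated with LPS alone or LPS plus peptide. TNF-α and IL-6 measured by ELISA in culture supernatant and expressed as percentage inhibition of LPS-induced secretion. Mean of three independent experiments, SD shown.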

[7] = system: RAW264.7; experiment: Antiinflammatory activity in mouse RAW264.7 cells assessed as downregulation of LPS-induced iNOS2 expression at 4.5 uM after 24 hrs by Western blotting analysis; assay type: functional, cell-based
Method in brief: (§3)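 RAW 264.7 cells (~2 × 10^5) stimulated with LPS 1 μg/mL plus peptide 4.5 μM for 24 h. Cells washed in ice-cold PBS and lysed in Laemmli buffer. SDS-PAGE (8% gel iNOS-2, 12% TNF-α), nitrocellulose transfer, alkaline phosphatase secondary with NBT/BCIP. Band densities normalized to β-actin. LPS-only and untreated cells served as controls.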

[8] = system: RAW264.7; experiment: Antiinflammatory activity in mouse RAW264.7 cells assessed as downregulation of LPS-induced TNFalpha expression at 4.5 uM after 24 hrs by Western blotting analysis; assay type: functional, cell-based; method in brief: as §3
[9] = system: RAW264.7; experiment: Antiinflammatory activity in mouse RAW264.7 cells assessed as inhibition of LPS-induced NO production at 3 uM by Griess method; assay type: functional; set-up: scale not given: the % may be the effect or the level left
Method in brief: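 RAW 264.7 cells plated at 5 × 10^5/well and exposed to LPS (E. coli 0111:B4, 1 μg/mL) together with peptide at varying doses. Cells with and without LPS served as maximum and basal NO controls. Nitrite in the supernatant measured by Griess reagent at 548 nm against a sodium nitrite standard curve, and percent inhibition of NO calculated.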

[10] = Binding affinity to PE/PG lipid vesicles assessed as increase in helical structure at 36 uM by circular dichroism analysis; assay type: physicochemical
Method in brief: (§4)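 Peptides (~36 μM) with ~500 μM PC/Chol (8:1 w/w) or PE/PG (7:3 w/w) vesicles. CD spectra 250–190 nm at ~30 °C in 0.2 cm cuvette; 4–6 scans averaged at 20 nm/min, 0.5 nm interval.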

[11] = Binding affinity to PC/Chol lipid vesicles assessed as increase in helical structure at 36 uM by circular dichroism analysis; assay type: physicochemical; method in brief: as §4
[12] = Binding affinity to PE/PG lipid vesicles assessed as decrease in decrease in acrylamide-induced tryptophan fluorescence quenching at 1 uM; assay type: physicochemical
Method in brief: (§5)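 Acrylamide quencher added in aliquots from 3.0 M stock to peptide with PC/Chol (8:1) or PE/PG (7:3) SUVs, peptide/lipid 1:100. Trp excited at 295 nm. Values corrected for dilution and vesicle-blank scatter, then fitted to Stern–Volmer F0/F = 1 + KSV[Q].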

[13] = Binding affinity to PC/Chol lipid vesicles assessed as decrease in acrylamide-induced tryptophan fluorescence quenching at 1 uM; assay type: physicochemical; method in brief: as §5
[14] = Binding affinity to PC/Chol lipid vesicles assessed as induction of large blue shift at 1 uM by fluorescence assay; assay type: physicochemical
[15] = Binding affinity to PE/PG lipid vesicles assessed as induction of large blue shift at 1 uM by fluorescence assay; assay type: physicochemical
[16] = Induction of dissipation of diffusion potential in PC/Chol lipid vesicles by fluorescence assay; assay type: physicochemical
Method in brief: (§6)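 SUVs of PC/Chol (8:1 w/w) or PE/PG (7:3 w/w) treated with peptide. Dissipation of diffusion potential taken as percentage fluorescence recovery ~5 min after peptide addition, with valinomycin used for reference levels. Plotted against peptide/lipid molar ratio.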

[17] = Induction of dissipation of diffusion potential in PE/PG lipid vesicles by fluorescence assay; assay type: physicochemical; method in brief: as §6
[18] = system: Staphylococcus aureus; experiment: Bactericidal activity against Staphylococcus aureus ATCC 9144 assessed as induction of membrane depolarization at up to 7 uM by DiSC3(5) staining-based fluorescence assay; assay type: functional, organism-based
Method in brief: (§7)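 Membrane potential dye diS-C3-5 preincubated 1 h with hRBC or S. aureus suspensions; I0 is steady-state fluorescence after this incubation. Peptide then added at varying concentrations. Depolarization expressed as percentage fluorescence recovery (Ft) versus peptide concentration.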

[19] = Cytotoxicity against human RBC assessed as induction of membrane depolarization at up to 16 uM by DiSC3(5) staining-based fluorescence assay; assay type: cell-based; settings: erythrocyte; method in brief: as §7
[20] = system: Escherichia coli; experiment: Bactericidal activity against Escherichia coli ATCC 10536 assessed as induction of membrane damage at 5 uM after 30 mins by propidium iodide staining-based flow cytometric analysis; assay type: functional, organism-based
Method in brief: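 Mid-log E. coli incubated with peptide (~5.0 μM) 30 min at 37 °C with shaking. Cells washed twice in PBS, stained with propidium iodide 30 min at 4 °C, washed and resuspended. 10000 events per sample by flow cytometry, compared with peptide-free control.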

[21] = Cytotoxicity against human RBC assessed as induction of membrane damage at 25 uM after 5 mins by annexin V-FITC staining-based FACS flow cytometric analysis; assay type: cell-based; settings: erythrocyte
Method in brief: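 hRBCs (~3.0 × 10^7 cells/mL) treated with peptide (~25.0 μM) for 5 min at room temperature. Stained with FITC-annexin V and analysed by flow cytometry, 10000 events, compared with untreated control.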

[22] = system: Escherichia coli; experiment: Drug uptake in Escherichia coli ATCC 10536 assessed as membrane localization at 3 uM after 30 mins by confocal microscopic analysis; assay type: ADME, organism-based; settings: in vivo, 0.5 h
Method in brief: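 E. coli (~10^6 CFU/mL) in LB incubated with fluorescent-labeled peptide (~3.0 μM) for half an hour. Cells centrifuged, washed and imaged by confocal microscopy (DIC and fluorescence).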

[23] = system: Aspergillus fumigatus; experiment: Antifungal activity against Aspergillus fumigatus after 72 hrs by NCCLS microbroth dilution method; assay type: functional
Method in brief: (§8)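 Microbroth dilution in MOPS-buffered RPMI 1640 following NCCLS guidelines. Inoculum 1−5 × 10^3 cells/mL, peptide range 50−0.36 (mass/mL). Plates held in a moist chamber at 35 °C and A492 read after 48 h (Candida spp.), 72 h (A. fumigatus, S. schenckii, C. neoformans) or 96 h (T. mentagrophytes). MIC taken as 90% growth inhibition versus growth control.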

[24] = system: Trichophyton mentagrophytes; experiment: Antifungal activity against Trichophyton mentagrophytes after 96 hrs by NCCLS microbroth dilution method; assay type: functional; method in brief: as §8
[25] = system: Sporothrix schenckii; experiment: Antifungal activity against Sporothrix schenckii after 72 hrs by NCCLS microbroth dilution method; assay type: functional; method in brief: as §8
[26] = system: Candida parapsilosis; experiment: Antifungal activity against Candida parapsilosis ATCC 22019 after 48 hrs by NCCLS microbroth dilution method; assay type: functional; settings: Lodderomyces parapsilosis, ATCC 22019, 48 h; method in brief: as §8
[27] = system: Cryptococcus neoformans; experiment: Antifungal activity against Cryptococcus neoformans after 72 hrs by NCCLS microbroth dilution method; assay type: functional; method in brief: as §8
[28] = system: Candida albicans; experiment: Antifungal activity against Candida albicans after 48 hrs by NCCLS microbroth dilution method; assay type: functional; method in brief: as §8
[29] = system: Klebsiella pneumoniae; experiment: Antibacterial activity against Klebsiella pneumoniae ATCC 27736 after 18 hrs by broth dilution method; assay type: functional; settings: ATCC 27736, 18 h
Method in brief: (§9)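 Bacteria grown aerobically at 37 °C in Mueller-Hinton broth to mid-log phase (OD600), diluted to ~10^6 cfu/mL, then mixed 1:1 with 2-fold serial peptide dilutions in water. Incubation ~18 h at 37 °C before MIC read-out (μM).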

[30] = system: Pseudomonas aeruginosa; experiment: Antibacterial activity against Pseudomonas aeruginosa ATCC BAA-427 after 18 hrs by broth dilution method; assay type: functional; settings: ATCC BAA-427, 18 h; method in brief: as §9
[31] = system: Staphylococcus aureus; experiment: Antibacterial activity against methicillin-resistant Staphylococcus aureus after 18 hrs by broth dilution method; assay type: functional; method in brief: as §9
[32] = system: Escherichia coli; experiment: Antibacterial activity against Escherichia coli ATCC 10536 after 18 hrs by broth dilution method; assay type: functional; settings: ATCC 10536, 18 h; method in brief: as §9
[33] = system: Bacillus subtilis; experiment: Antibacterial activity against Bacillus subtilis ATCC 6633 after 18 hrs by broth dilution method; assay type: functional; settings: ATCC 6633, 18 h; method in brief: as §9
[34] = system: Staphylococcus epidermidis; experiment: Antibacterial activity against Staphylococcus epidermidis NRRL B-4268 after 18 hrs by broth dilution method; assay type: functional; settings: NRRL B-4268, 18 h; method in brief: as §9
[35] = system: Staphylococcus aureus; experiment: Antibacterial activity against Staphylococcus aureus ATCC 9144 after 18 hrs by broth dilution method; assay type: functional; settings: ATCC 9144, 18 h; method in brief: as §9
[36] = system: NIH3T3; experiment: Cytotoxicity against mouse 3T3 cells assessed as cell viability up to 25 uM by MTT assay; assay type: cell-based
Method in brief: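 Murine 3T3 fibroblasts, grown in DMEM/IMDM with 10% FCS at 37 °C, 5% CO2, seeded at 10000 cells/well. Viability after peptide exposure measured by MTT (mitochondrial dehydrogenase) across a dose range.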

[37] = Cytotoxicity against human RBC assessed as hemolysis at 60 uM; assay type: cell-based, Erythrocyte; settings: red blood cells (RBC), read-out: Activity
Method in brief: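 hRBCs in PBS exposed to peptide. Hemoglobin release read as supernatant absorbance at 540 nm. Hemolysis % = (Asample − Ablank)/(Atriton − Ablank) × 100, with PBS blank and 0.2% Triton X-100 (final) as 100% reference.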

[38] = system: RAW264.7; experiment: Antiinflammatory activity in mouse RAW264.7 cells assessed as inhibition of LPS-induced TNFalpha secretion at 1.5 to 4.5 uM after 12 hrs by ELISA; assay type: functional, cell-based; method in brief: as §2
[39] = Drug uptake in human RBC assessed as membrane localization at 9 uM after 10 to 30 mins by confocal microscopic analysis; assay type: ADME; settings: erythrocyte
Method in brief: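 Fresh hRBCs (3% in PBS) incubated with NBD-labeled peptide (~9.0 μM) for 10–30 min at 37 °C. Washed, fixed in 2% paraformaldehyde 10 min, and imaged by confocal microscopy at constant photomultiplier setting.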

Structure (SMILES): CC(C)C[C@H](N)C(=O)O [LEUCINE]
- inhibition [1]: Active
- inhibition [2]: 90%
- inhibition [3]: 72%
- Activity [4]: Active
- Activity [5]: Active
- inhibition [6]: Active
- Activity [7]: Active
- Activity [8]: Active
- Activity [9]: 90%
- Activity [10]: Active
- Activity [11]: Active
- Activity [12]: Active
- Activity [13]: Active
- Activity [14]: Active
- Activity [15]: Active
- Activity [16]: Active
- Activity [17]: Active
- Activity [18]: Active
- Activity [19]: Toxic
- Activity [20]: Active
- Activity [21]: Toxic
- Drug uptake [22]: Active
- MIC [23]: 3.1 µM (≈ 0.407 µg/mL)
- MIC [24]: 1.56 µM (≈ 0.205 µg/mL)
- MIC [25]: 1.56 µM (≈ 0.205 µg/mL)
- MIC [26]: 3 µM (≈ 0.394 µg/mL)
- MIC [27]: 6.1 µM (≈ 0.8 µg/mL)
- MIC [28]: 3.1 µM (≈ 0.407 µg/mL)
- MIC [29]: 6.2 µM (≈ 0.813 µg/mL)
- MIC [30]: 11.2 µM (≈ 1.47 µg/mL)
- MIC [31]: 6.25 µM (≈ 0.82 µg/mL)
- MIC [32]: 6.25 µM (≈ 0.82 µg/mL)
- MIC [33]: 10.5 µM (≈ 1.38 µg/mL)
- MIC [34]: 12.1 µM (≈ 1.59 µg/mL)
- MIC [35]: 6.25 µM (≈ 0.82 µg/mL)
- Activity [36]: Toxic
- hemolysis at 60 µM [37]: 80%
- inhibition [38]: Active
- Drug uptake [39]: Active

From ChEMBL document CHEMBL2311473, “Characterization of antimicrobial, cytotoxic, and antiendotoxin properties of short peptides with different hydrophobic amino acids at "a" and "d" positions of a heptad repeat sequence” (J Med Chem, 2013)
